Measurements reported in PubChem BioAssay AID488891 (Broad Institute, 2010).
Calls of active or inactive are those of the source.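 Rule for the calls: active = compounds raising caspase signal with a fitted AC50 no higher than the top valid dose tested; inconclusive = flat fit at partial mid-level activity, or unreliable fit; inactive = the rest.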

System: not listed separately
Test: caspase activation in A1/BIM-primed MEFs, dose response, A1 inhibitor project, cell-based, alternate A1 construct, Caspase-Glo luminescence, dry powder (AID 488891)
Details: MEF Flag-A1-IRES-BIM, caspase-Glo luminescence, 3 h; at 150 µM (top of the series)
Outline: (§1)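 Assay system: mouse embryonic fibroblasts primed with Flag-A1-IRES-BIM construct; Amount: 2500 cells/well; Doses: compound dose-response series, pin-transferred on day 2; Timing: 3 h compound exposure at 37 °C, then 1 h CaspaseGlo; Technique: luminescence with CaspaseGlo reagent; Measure: caspase activation.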
For `C=C1[C@@H](C)[C@H]2[C@H](Cc3ccccc3)NC(=O)[C@]23[C@H](OC(C)=O)/C=C/[C@](C)(O)C(=O)[C@@H](C)C/C=C/[C@H]3[C@@H]1O`, the caspase activation was 1.11% (inactive).
In the case of `CC(=O)OC(C)(C)/C=C/C(=O)[C@](C)(O)C1[C@H](O)C[C@@]2(C)C3CC=C4C(C[C@H](O)C(=O)C4(C)C)[C@]3(C)C(=O)C[C@]12C` (stereo not given in full), the caspase activation is reported as 3.76% (inactive).
In the case of `COc1cc(/C=C(/C#N)c2nc3ccccc3[nH]2)ccc1OCC(=O)Nc1ccccc1C(C)C`, the caspase activation is reported as 0.299% (inactive).

System: MEF Flag-A1-IRES-BIM, caspase-Glo luminescence, 3 h
Test: as above
Details: not given
Outline: as §1
With `CCOC(=O)CSC1=N/C(=C/c2ccc(-n3cncn3)cc2)C(=O)N1C(C)=O` the AC50 was 11.1 µM.
`O=C(Oc1cccc(/C=N/Nc2nc(Nc3ccccc3)nc(N3CCOCC3)n2)c1)c1ccco1` gave an AC50 of 8.01 µM.
Work on `O=C(CCl)N=c1sccn1Cc1ccccc1Cl` yielded an AC50 of 1.28 µM.
`Cc1cccc(CS(=O)(=O)c2ncc(Cl)c(C(=O)Nc3nnc(C(C)C)s3)n2)c1` gave an AC50 of 12 µM.
Work on `COc1cc(CN2CCN(c3cc(C)ccc3C)CC2)ccc1O` yielded an AC50 of 7.24 µM.
In the case of `C=C1[C@@H](C)[C@H]2[C@H](Cc3ccccc3)NC(=O)[C@]23OC(=O)/C=C\[C@H](O)CCC[C@@H](C)C/C=C/[C@H]3[C@@H]1O`, the AC50 is reported as 6.46 µM.
`CC(=O)N[C@H]1[C@H](O[C@H]2CC[C@@]3(C)C(CC[C@]4(C)C3CC=C3[C@@H]5CC(C)(C)CC[C@]5(C(=O)OC5OCC(O)C(O)C5O)C(O)C[C@]34C)C2(C)C)O[C@H](COC2OCC(O)C(OC3OCC(O)C(O)C3O)C2O)[C@@H](O[C@@H]2O[C@@H](C)[C@H](O)[C@@H](O)[C@H]2O[C@@H]2O[C@@H](C)[C@H](O)[C@@H](O)[C@H]2O)[C@@H]1O` (stereo not given in full) gave an AC50 of 7.88 µM.
For `Cc1ccc(Sc2c([N+](=O)[O-])c(=O)n(C)c3ccccc23)cc1`, the AC50 was 13.4 µM.
With `CCc1cc2c(=O)c(-c3cnn(-c4ccccc4)c3)c(C)oc2cc1OCC(=O)Nc1cccc(C)c1` the AC50 was 5.29 µM.
For `CCSc1nnc(NC(=O)c2nc(S(=O)(=O)Cc3ccc(F)cc3)ncc2Cl)s1`, the AC50 was 13.1 µM.
For `Nc1nc(F)nc2c1ncn2[C@@H]1O[C@H](CO)[C@@H](O)[C@H]1O`, the AC50 was 1.5 µM.
Compound `CCc1nnc(NC(=O)c2nc(S(=O)(=O)Cc3ccccc3)ncc2Cl)s1` has an AC50 of 11.6 µM.
`Cc1c(C=O)c(C=O)c(C)n1Cc1ccccc1` showed an AC50 of 12.9 µM.
In the case of `Cc1cc(C(=O)CCl)c(C)n1CCc1ccc(Cl)cc1`, the AC50 is reported as 9 µM.
`C/C1=C/C(=O)O[C@@H]2C[C@@H](CC[C@H](C)/C=C\CC1)O[C@@](O)(C1CSC(=O)N1)C2` (stereo not given in full) gave an AC50 of 0.607 µM.
Compound `Cc1c(CCOC(=O)c2ccc(N3CCOCC3)c([N+](=O)[O-])c2)sc[n+]1CC#N` has an AC50 of 14.2 µM.
`Cc1cccc(NC(=O)/C(C#N)=C/c2cn(CC(=O)NCc3ccco3)c3ccccc23)c1` showed an AC50 of 3.76 µM.
`COc1ccc(N(C(=O)CCl)C(C(=O)NCCc2ccccc2)c2cccs2)cc1Cl` (stereo not given) showed an AC50 of 9.36 µM.
With `CC(C)(C)n1nc(-c2ccc(Cl)cc2)c2c(N)ncnc21` the AC50 was > 150 µM (inactive).
For `Cc1ccc(CS(=O)(=O)c2ncc(Cl)c(C(=O)Nc3nnc(C(C)C)s3)n2)cc1`, the AC50 was 5.49 µM.
`Cn1c(=NC(=O)CCl)sc2ccccc21` gave an AC50 of 3.46 µM.
Compound `COc1cccc(C(=O)C(C#N)=C(SC)SC)c1` has an AC50 of 1.64 µM.
